This passage reports MIC and PAE results from ChEMBL document CHEMBL1629663, “Postantibiotic effects of telavancin against 16 gram-positive organisms” (Antimicrob Agents Chemother, 2009).

Common to all, as to assay type: functional
The subject of experiment [1] is Staphylococcus aureus. In words: Antimicrobial activity against heterogenous vancomycin-intermediate-, methicillin-resistant Staphylococcus aureus 873 by microdilution method.
In experiment [2] the test system is Staphylococcus aureus. Description: Antimicrobial activity against vancomycin-intermediate-, methicillin-resistant Staphylococcus aureus 770 assessed as time required to induce sub-MIC effect at 0.4 times MIC exposed for 2 hrs by plate counting method. The essentials: (§1)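 Sub-MIC effect: cultures not preexposed to drug were diluted and handled as in the PA-SME procedure in Mueller-Hinton broth with final 0.2, 0.3 or 0.4× MIC, plus a drug-free control. Viable plate counts were taken every 2 h until McFarland 1 turbidity. Duration was derived from growth curves. Two experiments were run, each with a new inoculum.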

In experiment [3] the test system is Streptococcus agalactiae. In words: Antimicrobial activity against Streptococcus agalactiae HMC 5 assessed as time required to induce sub-MIC effect at 0.4 times MIC exposed for 2 hrs by plate counting method. The essentials: (§2)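 Unexposed Mueller-Hinton broth cultures (about 5 × 10^6 CFU/ml, 35°C) were handled as in the PA-SME set but without the 10× MIC pre-exposure. They were diluted 1:1,000, then given telavancin at final 0.2, 0.3 or 0.4× MIC, with a drug-free control. Viable counts were taken every 2 h until McFarland no. 1 turbidity. Effect duration comes from log10 CFU/ml-time plots; two separate experiments with new inocula.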

For experiment [4], the system named is Staphylococcus aureus. Description: Antimicrobial activity against vancomycin-intermediate-, methicillin-resistant Staphylococcus aureus 1287 assessed as time required to induce post antibiotic sub-MIC effect at 0.4 times MIC […] by plate counting method. The essentials:
(§3)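 PAE was first induced with 10× MIC for 1 h at 35°C (inoculum about 5 × 10^6 CFU/ml, Mueller-Hinton broth) and ended by 1:1,000 dilution. Cultures were then split and given 0.2, 0.3 or 0.4× MIC, with one tube left without drug. Viable counts were taken before exposure, after dilution, then every 2 h until McFarland no. 1 turbidity. Two separate experiments, each with a new inoculum.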

The next experiment deals with Streptococcus pyogenes. In words: Antimicrobial activity against Streptococcus pyogenes HMC 414 assessed as time required to induce post antibiotic sub-MIC effect at 0.4 times MIC […] by plate counting method. The essentials: (§4)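 Mueller-Hinton broth cultures of about 5 × 10^6 CFU/ml were pre-exposed to telavancin at 10× MIC for 1 h at 35°C, then diluted 1:1,000. Telavancin was re-added to final 0.2, 0.3 or 0.4× MIC, alongside a drug-free tube. Viable counts were taken before exposure, after dilution, then every 2 h until McFarland no. 1 turbidity. Duration comes from log10 CFU/ml-versus-time plots; two separate experiments with fresh inocula.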

The subject of experiment [5] is Staphylococcus aureus. In words: Antimicrobial activity against vancomycin-intermediate-, methicillin-resistant Staphylococcus aureus 1984 by microdilution method.
Experiment [6] concerns Staphylococcus aureus. Description: Antimicrobial activity against vancomycin-resistant-, methicillin-resistant Staphylococcus aureus 510 by microdilution method.
Experiment [7] concerns Staphylococcus aureus. In words: Antimicrobial activity against vancomycin-susceptible-, methicillin-resistant Staphylococcus aureus ATCC 33591 assessed as time required to induce sub-MIC effect at 0.2 times MIC exposed for 2 hrs by plate counting method. The essentials: as §1
Experiment [8] has as its system Enterococcus faecalis. Description: Antimicrobial activity against Enterococcus faecalis ATCC 29212 assessed as time required to induce sub-MIC effect at 0.2 times MIC exposed for 2 hrs by plate counting method. The essentials:
as §2

In experiment [9] the test system is Enterococcus faecalis. In words: Antimicrobial activity against Enterococcus faecalis HMC 571 assessed as time required to induce sub-MIC effect at 0.2 times MIC exposed for 2 hrs by plate counting method. The essentials:
as §2

Experiment [10] relates to Staphylococcus aureus. Description: Antimicrobial activity against vancomycin-intermediate-, methicillin-resistant Staphylococcus aureus 555 assessed as time required to induce post antibiotic sub-MIC effect at 0.2 times MIC […] by plate counting method. The essentials: as §3
The subject of experiment [11] is Streptococcus agalactiae. Description: Antimicrobial activity against Streptococcus agalactiae HMC 5 assessed as time required to induce post antibiotic sub-MIC effect at 0.2 times MIC pre-exposed to Telavancin for 2 hrs by plate counting method. The settings on record: in the assay text read “for 1 hr” for “for 2 hrs”. The essentials: as §4
For experiment [12], the system named is Enterococcus faecalis. In words: Antimicrobial activity against Enterococcus faecalis ATCC 29212 assessed as time required to induce post antibiotic sub-MIC effect at 0.2 times MIC […] by plate counting method. The essentials:
as §4

In experiment [13] the test system is Enterococcus faecalis. Description: Antimicrobial activity against Enterococcus faecalis HMC 571 assessed as time required to induce post antibiotic sub-MIC effect at 0.2 times MIC pre-exposed to Telavancin […] by plate counting method. The essentials: as §4
Experiment [14] concerns Staphylococcus aureus. Description: Antimicrobial activity against vancomycin-susceptible-, methicillin-resistant Staphylococcus aureus ATCC 33591 assessed as time required to induce sub-MIC effect at 0.3 times MIC exposed for 2 hrs by plate counting method. The essentials:
as §1

Experiment [15] deals with Staphylococcus aureus. In words: Antimicrobial activity against vancomycin-susceptible-, methicillin-resistant Staphylococcus aureus ATCC 33591 assessed as time required to induce post antibiotic sub-MIC effect at 0.3 times MIC […] by plate counting method. The essentials:
(§5)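 After 1 h preexposure to 10× MIC at 35°C and 1:1,000 dilution, cultures were split, and drug was re-added to final 0.2, 0.3 or 0.4× MIC, with a drug-free tube. Viable counts were taken every 2 h until McFarland 1 turbidity. Duration was derived from log10 CFU/ml versus time curves. Two experiments were run, each with a new inoculum.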

For experiment [16], the system named is Staphylococcus aureus. In words: Antimicrobial activity against vancomycin-susceptible-, methicillin-resistant Staphylococcus aureus 1306 assessed as time required to induce post antibiotic sub-MIC effect at 0.3 times MIC […] by plate counting method. The essentials:
as §5

Experiment [17] deals with Staphylococcus aureus. In words: Antimicrobial activity against vancomycin-susceptible-, methicillin-resistant Staphylococcus aureus 1130 assessed as time required to induce sub-MIC effect at 0.4 times MIC exposed for 2 hrs by plate counting method. The essentials: as §1

Converted amounts (≈) assume the structure as drawn. Where only a bound is given, the exact number is not on record here.

As for `CCCCCCCCCCNCCN[C@@]1(C)C[C@H](O[C@H]2[C@H](Oc3c4cc5cc3Oc3ccc(cc3Cl)[C@@H](O)[C@@H](NC(=O)[C@@H](CC(C)C)NC)C(=O)N[C@@H](CC(N)=O)C(=O)N[C@H]5C(=O)N[C@H]3C(=O)N[C@H](C(=O)N[C@H](C(=O)O)c5cc(O)c(CNCP(=O)(O)O)c(O)c5-c5cc3ccc5O)[C@H](O)c3ccc(c(Cl)c3)O4)O[C@H](CO)[C@@H](O)[C@@H]2O)O[C@@H](C)[C@H]1O` [TELAVANCIN], the MIC was 0.12 µg/mL (≈ 0.0684 µM) against Staphylococcus aureus [1], 0.25 µg/mL (≈ 0.142 µM) in the experiment on Staphylococcus aureus [5] and 0.5 µg/mL (≈ 0.285 µM) in the experiment with Staphylococcus aureus [6]. The PAE in the experiment with Staphylococcus aureus [2] is 0.8 h; in the experiment on Streptococcus agalactiae [3] it was above 10.7 h; in the experiment with Staphylococcus aureus [4], above 10 h; with Streptococcus pyogenes, above 10.7 h; in the experiment on Staphylococcus aureus [7], 0.3 h; in the experiment with Enterococcus faecalis [8], 0.7 h. Also, the PAE in the experiment with Enterococcus faecalis [9] is 0.1 h; in the experiment on Staphylococcus aureus [10] it was 5.9 h; in the experiment on Streptococcus agalactiae [11], 0.8 h; in the experiment with Enterococcus faecalis [12], 5.3 h; with Enterococcus faecalis [13] it was 3.9 h; with Staphylococcus aureus [14] it was 1.4 h. Moreover, the PAE was above 10 h with Staphylococcus aureus [15], 5.4 h with Staphylococcus aureus [16] and 6.5 h with Staphylococcus aureus [17].
